Test results as given in ChEMBL document CHEMBL3593214, “ent-Abietane-Type and Related Seco-/Nor-diterpenoids from the Rare Chloranthaceae Plant Chloranthus sessilifolius and Their Antineuroinflammatory Activities” (J Nat Prod, 2015).

Key:
[1] = Antineuroinflammatory activity in mouse BV2 cells assessed as inhibition of LPS-stimulated nitric oxide production preincubated for 4 hrs followed by LPS challenge measured after 24 hrs by Griess assay; type: functional, cell-based; conditions: BV-2
Procedure, shortened: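 BV-2 mouse microglia (ATCC) kept in DMEM with 1800 mg/L NaHCO3, 10% FBS and penicillin/streptomycin at 37 °C, 5% CO2. Cells were pretreated 4 h with 3.125–100 μM, then LPS 1 μg/mL for 24 h. Supernatant nitrite was measured by Griess reagent at 540 nm against a NaNO2 standard curve. IC50 is the concentration giving 50% inhibition; mean ± SD of three independent experiments.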

[2] = Cytotoxicity against mouse BV2 cells assessed as cell viability at 50 uM by MTT assay relative to control; type: cell-based, BV-2; conditions: read-out: Activity
Procedure, shortened: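 MTT colorimetric read-out on BV-2 microglia in DMEM/10% FBS at 37 °C, 5% CO2, after treatment at 50 μM. Viability is expressed as percent of untreated control cells; mean ± SD.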

Row | SMILES | IC50 [1] [µM] | viability at 50 µM [2] [%]
1 | CC(C)C1=CC(=O)[C@@]2(CC1)OC(=O)C[C@@H]1C(C)(C)[C@H](O)CC[C@]12C | > 100 | –
2 | CC(C)[C@]1(O)C=C2C(=O)C=C3C(C)(C)[C@H](O)CC[C@@]3(C)[C@@H]2CC1 | > 100 | –
3 | CO[C@]1(C(C)C)C=C2C(=O)C[C@@H]3C(C)(C)[C@H](O)CC[C@@]3(C)[C@@H]2CC1 | 8.3 | 96.7
4 | CC(C)[C@@]1(O)C=C2C(=O)C[C@@H]3[C@@](C)(CO)CCC[C@@]3(C)[C@@H]2CC1 | 7.4 | 96.8
5 | CC(C)(O)c1ccc2c(c1)CC[C@@H]1C(C)(C)[C@H](O)CC[C@@]21C | 17.8 | 95.4
6 | CC(C)(O)c1ccc2c(c1)C(=O)C=C1C(C)(C)[C@H](O)CC[C@]12C | > 100 | –
7 | CC(C)c1ccc2c(c1)[C@H](O)C[C@@H]1C(C)(C)[C@H](O)CC[C@@]21C | 43.9 | 94.7
8 | CC(C)C(=O)CC[C@@H]1C(C=O)=C[C@@H](O)[C@@H]2C(C)(C)[C@H](O)CC[C@@]12C | > 100 | –
9 | CC(C)C(=O)CC[C@@H]1CC(=O)C[C@@H]2C(C)(C)[C@H](O)CC[C@@]12C | > 100 | –
10 | CNC(=N)NCCC[C@H](N)C(=O)O [TILARGININE] | 14.4 | 98.5

Now from value to molecule, other results behind:

Row | IC50 [1] [µM] | SMILES | viability at 50 µM [2] [%]
11 | > 100 | CC(C)C(=O)[C@@H]1C[C@@H]2C(=CC[C@@H]3C(C)(C)[C@H](O)CC[C@@]23C)[C@H]1O | –
12 | > 100 | CC(C)C(=O)[C@H]1C[C@@H]2C(=CC[C@@H]3C(C)(C)[C@H](O)CC[C@@]23C)[C@H]1O | –
13 | > 100 | CC(C)[C@]1(O)C=C2C(=O)C[C@@H]3C(C)(C)[C@H](O)CC[C@@]3(C)[C@@H]2CC1 | –
14 | > 100 | CC1(C)[C@H](O)CC[C@@]2(C)[C@@H]3CC[C@@](O)(C(C)(C)O)C=C3C(=O)C[C@H]12 | –
15 | 37.7 | CC(C)[C@@]1(O)C=C2C(=O)C[C@@H]3C(C)(C)[C@H](O)CC[C@@]3(C)[C@@H]2C[C@H]1O | 98.4
16 | > 100 | CC1(C)[C@H](O)CC[C@@]2(C)[C@@H]3CCC(=O)C=C3[C@@H](O)C[C@H]12 | –
17 | > 100 | CC1(C)[C@H](O)CC[C@@]2(C)[C@@H]3CCC(=O)C=C3[C@H](O)C[C@H]12 | –
